Assay results collected from several papers.
Protocols differ between the studies behind these lines.
Target: Bone morphogenetic protein receptor type-2 (BMPR2, Homo sapiens, UniProt Q13873)
One construct used (Q13873 27-1038): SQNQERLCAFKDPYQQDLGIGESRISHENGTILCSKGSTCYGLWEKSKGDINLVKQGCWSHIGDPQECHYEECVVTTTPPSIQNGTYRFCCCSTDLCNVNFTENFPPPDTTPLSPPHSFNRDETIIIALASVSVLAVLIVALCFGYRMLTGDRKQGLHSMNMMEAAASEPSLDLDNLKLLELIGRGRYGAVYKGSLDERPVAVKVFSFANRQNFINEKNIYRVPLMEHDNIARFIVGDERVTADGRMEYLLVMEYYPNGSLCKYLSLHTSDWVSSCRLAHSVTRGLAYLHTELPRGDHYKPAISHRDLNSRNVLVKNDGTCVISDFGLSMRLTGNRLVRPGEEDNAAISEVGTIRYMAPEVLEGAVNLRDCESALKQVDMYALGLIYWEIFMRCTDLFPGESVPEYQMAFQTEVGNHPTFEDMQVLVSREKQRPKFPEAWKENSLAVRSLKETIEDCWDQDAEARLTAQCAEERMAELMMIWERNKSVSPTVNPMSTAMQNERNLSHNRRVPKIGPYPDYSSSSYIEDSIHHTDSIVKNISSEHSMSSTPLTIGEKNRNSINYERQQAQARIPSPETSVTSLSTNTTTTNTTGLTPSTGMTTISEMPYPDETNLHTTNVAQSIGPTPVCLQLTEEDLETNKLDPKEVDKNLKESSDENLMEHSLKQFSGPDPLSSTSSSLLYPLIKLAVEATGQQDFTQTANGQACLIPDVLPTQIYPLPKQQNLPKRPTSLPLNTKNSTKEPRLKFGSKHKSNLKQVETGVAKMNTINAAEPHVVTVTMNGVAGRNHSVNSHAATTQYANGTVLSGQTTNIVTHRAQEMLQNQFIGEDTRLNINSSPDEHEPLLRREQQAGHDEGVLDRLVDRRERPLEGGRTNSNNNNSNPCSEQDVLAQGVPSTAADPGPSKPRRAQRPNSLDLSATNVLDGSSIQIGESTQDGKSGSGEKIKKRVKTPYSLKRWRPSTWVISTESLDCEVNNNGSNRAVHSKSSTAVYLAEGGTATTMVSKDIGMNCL

`Cc1cnc(Nc2ccc(C(=O)N3CCC(N4CCCC4)CC3)cc2)nc1-c1cc2ccccc2s1` has a remaining binding of 25% (binding; competition with immobilised ligand; 1 µM).
For `CC1CCCN1c1nccc(-c2cnn3ncccc23)n1` (stereo not drawn), the remaining binding was 97% (binding; 1 µM).
For `C[C@@H]1CN(c2cc(-c3nn(C)c4ccc(OC5(C)CC5)cc34)ncn2)C[C@H](C)O1`, the remaining binding was 54% (cell-free assay; competition with immobilised ligand; 1 µM).
`CN(C)c1ncc(F)c(-c2cnn3ncccc23)n1` gave a remaining binding of 74% (binding; 1 µM).
With `O=C(NCc1ncc(C(F)(F)F)cc1Cl)c1ccc2c(c1)C1(CCS(=O)(=O)CC1)[C@H](C1CC1)N2S(=O)(=O)c1ccc(F)cc1` the remaining binding was 80% (cell-free assay; competition with immobilised ligand; 1 µM).
`CCN1CCN(Cc2ccc(C(=O)Nc3ccc(C)c(Oc4ccc5c(c4)CC(=O)N5)c3)cc2C(F)(F)F)CC1` gave a remaining binding of 100% (binding; competition with immobilised ligand; 1 µM).
With `COc1cnc(Nc2cccc(S(N)(=O)=O)c2)nc1N1CCN(c2ccccc2)C(=O)C1` the remaining binding was 0% (binding; competition with immobilised ligand; 1 µM).
For `O=C(NCC1CCOCC1)c1n[nH]cc1NC(=O)c1c(F)cccc1F`, the remaining binding was 86% (binding; competition with immobilised ligand; 1 µM).
`CN(C)c1nccc(-c2cnn3ncccc23)n1` gave a remaining binding of 99% (binding; 1 µM).
The remaining binding of `CC(C)(C)c1ccc(-c2nc(CBr)nn2-c2cccc(O)c2)cc1` is reported as 81% (cell-free assay; competition with immobilised ligand; 10 µM).
With `Nc1ncc2c(n1)-c1c([nH]c3ccc(C#CC4CC4)cc13)CCCC2` the remaining binding was 96% (binding; competition with immobilised ligand; 1 µM).
The remaining binding of `C[C@@H]1CN(c2ccc3ncc(-c4ccc5[nH]nc(C6CC6)c5c4)n3n2)C[C@H](C)O1` is reported as 89% (binding; competition with immobilised ligand; 50 nM).
`CN(CCCC(F)(F)F)c1nccc(-c2cnn3ncccc23)n1` gave a remaining binding of 97% (binding; 1 µM).
With `Cc1c(NC(=O)c2cc(C(N)=O)nc3cc(F)ccc23)c(C(F)(F)F)nn1Cc1ccc(C(C)(C)C)cc1` the remaining binding was 100% (cell-free assay; competition with immobilised ligand; 1 µM).
`CNC(=O)[C@@H]1CC[C@@H](n2c(-c3ccc4cnccc4c3)nc3ccc(C(=O)NCc4cccc(C(N)=O)c4)cc32)C1` gave a remaining binding of 0.25% (binding; competition with immobilised ligand; 1 µM).
`N[C@H]1CCN(c2nccc(-c3cnn4ncccc34)n2)C1` has a remaining binding of 100% (binding; 1 µM).
With `CC(=O)N1CCC(c2ccc(C(=O)NC3=NCCN3)cc2C(F)(F)F)CC1` the remaining binding was 100% (cell-free assay; competition with immobilised ligand; 1 µM).
The remaining binding of `C[C@H]1CCN(c2nccc(-c3cnn4ncccc34)n2)C1` is reported as 97% (binding; 1 µM).
With `CNCc1ccccc1-c1csc([C@@H](C)Nc2nc(C)nc3cc(OC)c(OC)cc23)c1` the remaining binding was 100% (cell-free assay; competition with immobilised ligand; 1 µM).
For `O=C(NCCCN1CCOCC1)c1ccc(Nc2nccc(-c3cc4ccccc4s3)n2)cc1`, the remaining binding was 66% (binding; competition with immobilised ligand; 1 µM).
With `CSc1cccnc1N1CCN(Cc2nc3ccccc3[nH]2)CC1` the remaining binding was 80% (cell-free assay; competition with immobilised ligand; 1 µM).
With `O=C(c1ccc(Nc2ncc(Cl)c(-c3ccc(Cl)s3)n2)cc1)N1CCC(N2CCCC2)CC1` the remaining binding was 28% (binding; competition with immobilised ligand; 1 µM).
`CS(=O)(=O)c1cc(C2(NC(=O)c3cncc4c3cnn4-c3ccc(F)cc3)CC2)ccn1` has a remaining binding of 99% (cell-free assay; competition with immobilised ligand; 1 µM).
The remaining binding of `COc1ccnn2ncc(-c3ccnc(N(C)C)n3)c12` is reported as 65% (binding; 1 µM).
